Experimental data as given in ChEMBL document CHEMBL4265871, “Novel alkylated azoles as potent antifungals” (Eur J Med Chem, 2017).
Converted amounts (≈) assume the structure as drawn. The source made the active and inactive calls. The calls are words filed in the database; no cut-off is given here.

What was measured:
Nakaseomyces glabratus = experiment: Antifungal activity against Candida glabrata ATCC 2001 incubated for 48 hrs by modified CLSI M27-A3 protocol based method; type: functional; settings: ATCC 2001, 48 h
Candida albicans [1] = experiment: Antifungal activity against ITC and FLC-resistant Candida albicans ATCC MYA-1003 incubated for 48 hrs by modified CLSI M27-A3 protocol based method; type: functional; settings: ATCC MYA-1003, 48 h
Outline: (§1)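 Because these Candida strains show trailing growth, MIC-2 was read, meaning 50% growth inhibition. Caspofungin and voriconazole were tested here; other controls came from earlier work.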

Candida albicans [2] = experiment: Antifungal activity against ITC and FLC-resistant Candida albicans ATCC 1237 incubated for 48 hrs by modified CLSI M27-A3 protocol based method; type: functional; settings: ATCC 1237, 48 h; outline: as §1
Candida albicans [3] = experiment: Antifungal activity against Candida albicans ATCC 64124 incubated for 48 hrs by modified CLSI M27-A3 protocol based method; type: functional; settings: ATCC 64124, 48 h
Candida albicans [4] = experiment: Antifungal activity against Candida albicans ATCC 10231 incubated for 48 hrs by modified CLSI M27-A3 protocol based method; type: functional; settings: ATCC 10231, 48 h; for MIC: read-out: MIC100
Outline: (§2)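 For C. albicans ATCC 10231, C. krusei ATCC 6258 and C. parapsilosis ATCC 22019, MIC-0 was read, meaning complete growth inhibition. For azole controls, MIC-2 (50% growth inhibition) was reported instead. Caspofungin and voriconazole were tested here; other controls came from earlier work.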

Aspergillus terreus = experiment: Antifungal activity against Aspergillus terreus ATCC MYA-3633 incubated for 48 hrs by CLSI M38-A2 protocol based method; type: functional; settings: ATCC MYA-3633, 48 h; for MIC: read-out: MIC100
Pichia kudriavzevii = experiment: Antifungal activity against Candida krusei ATCC 6258 incubated for 48 hrs by modified CLSI M27-A3 protocol based method; type: functional; settings: ATCC 6258, 48 h; for MIC: read-out: MIC100; outline: as §2
Candida albicans [5] = experiment: Antifungal activity against ITC and FLC-susceptible Candida albicans ATCC MYA-2876 incubated for 48 hrs by modified CLSI M27-A3 protocol based method; type: functional; settings: ATCC MYA-2876, 48 h; outline: as §1
Aspergillus nidulans = experiment: Antifungal activity against Aspergillus nidulans ATCC 38163 incubated for 48 hrs by CLSI M38-A2 protocol based method; type: functional; settings: ATCC 38163, 48 h; for MIC: read-out: MIC100
Aspergillus flavus = experiment: Antifungal activity against Aspergillus flavus ATCC MYA-3631 incubated for 48 hrs by CLSI M38-A2 protocol based method; type: functional; settings: ATCC MYA-3631, 48 h; for MIC: read-out: MIC100
Candida albicans [6] = experiment: Antifungal activity against ITC and FLC-susceptible Candida albicans ATCC MYA-2310 incubated for 48 hrs by modified CLSI M27-A3 protocol based method; type: functional; settings: ATCC MYA-2310, 48 h
Candida parapsilosis = experiment: Antifungal activity against Candida parapsilosis ATCC 22019 incubated for 48 hrs by modified CLSI M27-A3 protocol based method; type: functional; settings: Lodderomyces parapsilosis, ATCC 22019, 48 h; for MIC: read-out: MIC100; outline: as §2
Candida albicans [7] = experiment: Antifungal activity against ITC and FLC-resistant Candida albicans ATCC MYA-90819 incubated for 48 hrs by modified CLSI M27-A3 protocol based method; type: functional; settings: ATCC MYA-90819, 48 h
Candida albicans [8] = experiment: Antifungal activity against Candida albicans ATCC 10231 at 0.5 to 4 times MIC incubated for 3 to 24 hrs by time kill assay
Candida albicans [9] = experiment: Induction of membrane permeabilization in Candida albicans ATCC 10231 at 1 to 4 times MIC incubated for 1 hr by propidium iodide staining based fluorescence microscopy; type: functional, organism-based
Outline: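 C. albicans ATCC 10231 treated at 1× and 4× MIC and stained with propidium iodide, a membrane-impermeant dye, to detect membrane damage. Untreated cells, FLC (7.8 µg/mL) and KANB (C14) (7.8 µg/mL) serve as comparators.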

Structure (SMILES): CCCCCC(O)(Cn1cncn1)c1cccc(Cl)c1 (centres undefined)
- MIC50 (Nakaseomyces glabratus): > 106 µM
- MIC50 (Candida albicans [1]): > 106 µM
- MIC50 (Candida albicans [2]): 6.6 µM (≈ 1.94 µg/mL)
- MIC50 (Candida albicans [3]): 106 µM (≈ 31.3 µg/mL)
- MIC (Candida albicans [4]): > 106 µM
- MIC (Aspergillus terreus): 1.6 µM (≈ 0.47 µg/mL)
- MIC (Pichia kudriavzevii): > 106 µM
- MIC50 (Candida albicans [5]): > 106 µM
- MIC (Aspergillus nidulans): 0.2 µM (≈ 0.0588 µg/mL)
- MIC (Aspergillus flavus): 13.3 µM (≈ 3.91 µg/mL)
- MIC50 (Candida albicans [6]): 6.6 µM (≈ 1.94 µg/mL)
- MIC (Candida parapsilosis): > 106 µM
- MIC50 (Candida albicans [7]): 13.3 µM (≈ 3.91 µg/mL)

Structure (SMILES): C[C@@H](c1ncncc1F)[C@](O)(Cn1cncn1)c1ccc(F)cc1F [VORICONAZOLE]
- MIC50 (Nakaseomyces glabratus): 0.17 µM (≈ 0.0594 µg/mL)
- MIC50 (Candida albicans [1]): 5.6 µM (≈ 1.96 µg/mL)
- MIC50 (Candida albicans [2]): 22.3 µM (≈ 7.79 µg/mL)
- MIC50 (Candida albicans [3]): 11.2 µM (≈ 3.91 µg/mL)
- MIC50 (Aspergillus terreus): 0.34 µM (≈ 0.119 µg/mL)
- MIC50 (Pichia kudriavzevii): 0.34 µM (≈ 0.119 µg/mL)
- MIC50 (Candida albicans [5]): 5.6 µM (≈ 1.96 µg/mL)
- MIC50 (Aspergillus nidulans): 0.06 µM (≈ 0.021 µg/mL)
- Activity (Candida albicans [8]): Dose-dependent effect
- MIC50 (Candida albicans [6]): 2.8 µM (≈ 0.978 µg/mL)
- MIC50 (Candida parapsilosis): < 0.06 µM
- MIC50 (Candida albicans [7]): 5.6 µM (≈ 1.96 µg/mL)

Structure (SMILES): CCCCCCCCCCCCC(O)(Cn1cncn1)c1ccc(F)cc1F (centres undefined)
- MIC50 (Nakaseomyces glabratus): 2.5 µM (≈ 0.984 µg/mL)
- MIC50 (Candida albicans [1]): > 79.5 µM
- MIC50 (Candida albicans [2]): 19.8 µM (≈ 7.79 µg/mL)
- MIC50 (Candida albicans [3]): > 79.5 µM
- MIC (Candida albicans [4]): > 79.5 µM
- MIC (Aspergillus terreus): 9.9 µM (≈ 3.9 µg/mL)
- MIC (Pichia kudriavzevii): > 79.5 µM
- MIC50 (Candida albicans [5]): 19.8 µM (≈ 7.79 µg/mL)
- MIC (Aspergillus nidulans): 1.2 µM (≈ 0.472 µg/mL)
- MIC (Aspergillus flavus): > 79.5 µM
- MIC50 (Candida albicans [6]): 19.8 µM (≈ 7.79 µg/mL)
- MIC (Candida parapsilosis): 5 µM (≈ 1.97 µg/mL)
- MIC50 (Candida albicans [7]): > 79.5 µM

Structure (SMILES): N[n+]1cnn(CC(=O)c2ccc(Cl)cc2Cl)c1
- MIC50 (Nakaseomyces glabratus): > 102 µM
- MIC50 (Candida albicans [1]): > 102 µM
- MIC50 (Candida albicans [2]): > 102 µM
- MIC50 (Candida albicans [3]): > 102 µM
- MIC (Candida albicans [4]): > 102 µM
- MIC (Aspergillus terreus): > 102 µM
- MIC (Pichia kudriavzevii): > 102 µM
- MIC50 (Candida albicans [5]): > 102 µM
- MIC (Aspergillus nidulans): > 102 µM
- MIC (Aspergillus flavus): > 102 µM
- MIC50 (Candida albicans [6]): > 102 µM
- MIC (Candida parapsilosis): > 102 µM
- MIC50 (Candida albicans [7]): > 102 µM

Structure (SMILES): CCCCCCC(O)(Cn1cncn1)c1cccc(F)c1 (centres undefined)
- MIC50 (Nakaseomyces glabratus): 26.8 µM (≈ 7.81 µg/mL)
- MIC50 (Candida albicans [1]): 107 µM (≈ 31.3 µg/mL)
- MIC50 (Candida albicans [2]): 3.3 µM (≈ 0.962 µg/mL)
- MIC50 (Candida albicans [3]): > 107 µM
- MIC (Candida albicans [4]): > 107 µM
- MIC (Aspergillus terreus): 107 µM (≈ 31.3 µg/mL)
- MIC (Pichia kudriavzevii): 13.4 µM (≈ 3.9 µg/mL)
- MIC50 (Candida albicans [5]): 6.7 µM (≈ 1.95 µg/mL)
- MIC (Aspergillus nidulans): 13.4 µM (≈ 3.9 µg/mL)
- MIC (Aspergillus flavus): > 107 µM
- MIC50 (Candida albicans [6]): 6.7 µM (≈ 1.95 µg/mL)
- MIC (Candida parapsilosis): 6.7 µM (≈ 1.95 µg/mL)
- MIC50 (Candida albicans [7]): 6.7 µM (≈ 1.95 µg/mL)

Structure (SMILES): CCCCCC(O)(Cn1cncn1)c1cccc(F)c1 (centres undefined)
- MIC50 (Nakaseomyces glabratus): 28.1 µM (≈ 7.79 µg/mL)
- MIC50 (Candida albicans [1]): > 113 µM
- MIC50 (Candida albicans [2]): 14.1 µM (≈ 3.91 µg/mL)
- MIC50 (Candida albicans [3]): > 113 µM
- MIC (Candida albicans [4]): > 113 µM
- MIC (Aspergillus terreus): 14.1 µM (≈ 3.91 µg/mL)
- MIC (Pichia kudriavzevii): 14.1 µM (≈ 3.91 µg/mL)
- MIC50 (Candida albicans [5]): 14.1 µM (≈ 3.91 µg/mL)
- MIC (Aspergillus nidulans): 0.87 µM (≈ 0.241 µg/mL)
- MIC (Aspergillus flavus): ≥ 113 µM
- MIC50 (Candida albicans [6]): 14.1 µM (≈ 3.91 µg/mL)
- MIC (Candida parapsilosis): 14.1 µM (≈ 3.91 µg/mL)
- MIC50 (Candida albicans [7]): 14.1 µM (≈ 3.91 µg/mL)

Structure (SMILES): CCC(C)n1ncn(-c2ccc(N3CCN(c4ccc(OCC5COC(Cn6cncn6)(c6ccc(Cl)cc6Cl)O5)cc4)CC3)cc2)c1=O (centres undefined) [ITRACONAZOLE]
- MIC50 (Nakaseomyces glabratus): 11.1 µM (≈ 7.83 µg/mL)
- MIC50 (Candida albicans [1]): 44.4 µM (≈ 31.3 µg/mL)
- MIC50 (Candida albicans [2]): 44.4 µM (≈ 31.3 µg/mL)
- MIC50 (Candida albicans [3]): > 88.6 µM
- MIC50 (Candida albicans [4]): 0.71 µM (≈ 0.501 µg/mL)
- MIC50 (Aspergillus terreus): 1.4 µM (≈ 0.988 µg/mL)
- MIC50 (Pichia kudriavzevii): 0.68 µM (≈ 0.48 µg/mL)
- MIC50 (Candida albicans [5]): 11.1 µM (≈ 7.83 µg/mL)
- MIC50 (Aspergillus nidulans): 0.28 µM (≈ 0.198 µg/mL)
- MIC50 (Aspergillus flavus): 0.68 µM (≈ 0.48 µg/mL)
- MIC50 (Candida albicans [6]): 44.4 µM (≈ 31.3 µg/mL)
- MIC50 (Candida parapsilosis): 0.17 µM (≈ 0.12 µg/mL)
- MIC50 (Candida albicans [7]): 44.4 µM (≈ 31.3 µg/mL)

Structure (SMILES): CCCCCCCCCCC(O)(Cn1cncn1)c1ccc(F)cc1F (centres undefined)
- MIC50 (Nakaseomyces glabratus): 21.3 µM (≈ 7.78 µg/mL)
- MIC50 (Candida albicans [1]): > 85.6 µM
- Activity (Candida albicans [9]): inactive
- MIC50 (Candida albicans [2]): > 85.6 µM
- MIC50 (Candida albicans [3]): 42.7 µM (≈ 15.6 µg/mL)
- MIC (Candida albicans [4]): 21.3 µM (≈ 7.78 µg/mL)
- MIC (Aspergillus terreus): 10.7 µM (≈ 3.91 µg/mL)
- MIC (Pichia kudriavzevii): 0.66 µM (≈ 0.241 µg/mL)
- MIC50 (Candida albicans [5]): 21.3 µM (≈ 7.78 µg/mL)
- MIC (Aspergillus nidulans): 0.66 µM (≈ 0.241 µg/mL)
- MIC (Aspergillus flavus): > 85.6 µM
- MIC50 (Candida albicans [6]): 21.3 µM (≈ 7.78 µg/mL)
- MIC (Candida parapsilosis): 0.33 µM (≈ 0.121 µg/mL)
- MIC50 (Candida albicans [7]): 85.6 µM (≈ 31.3 µg/mL)
